Reference: ChEMBL document CHEMBL1136761 (J Med Chem, 2003)

How the values were obtained:
[1] = molecular target: T1, Sodium-dependent dopamine transporter (Rattus norvegicus, UniProt P23977); test: Affinity at rat dopamine transporter using [125I]RTI-55 displacement.
In short: (§1)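 Binding was measured by competition against [125I]RTI-55 at DAT and SERT, and affinities were reported as Ki values. The selectivity ratio is SERT Ki divided by DAT Ki. Other conditions follow a cited earlier method.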

[2] = molecular target: T2, Sodium-dependent serotonin transporter (Rattus norvegicus, UniProt P31652); test: Affinity at rat serotonin transporter using [125I]RTI-55 displacement.; in short: as §1
T2 sequence (P31652 whole entry): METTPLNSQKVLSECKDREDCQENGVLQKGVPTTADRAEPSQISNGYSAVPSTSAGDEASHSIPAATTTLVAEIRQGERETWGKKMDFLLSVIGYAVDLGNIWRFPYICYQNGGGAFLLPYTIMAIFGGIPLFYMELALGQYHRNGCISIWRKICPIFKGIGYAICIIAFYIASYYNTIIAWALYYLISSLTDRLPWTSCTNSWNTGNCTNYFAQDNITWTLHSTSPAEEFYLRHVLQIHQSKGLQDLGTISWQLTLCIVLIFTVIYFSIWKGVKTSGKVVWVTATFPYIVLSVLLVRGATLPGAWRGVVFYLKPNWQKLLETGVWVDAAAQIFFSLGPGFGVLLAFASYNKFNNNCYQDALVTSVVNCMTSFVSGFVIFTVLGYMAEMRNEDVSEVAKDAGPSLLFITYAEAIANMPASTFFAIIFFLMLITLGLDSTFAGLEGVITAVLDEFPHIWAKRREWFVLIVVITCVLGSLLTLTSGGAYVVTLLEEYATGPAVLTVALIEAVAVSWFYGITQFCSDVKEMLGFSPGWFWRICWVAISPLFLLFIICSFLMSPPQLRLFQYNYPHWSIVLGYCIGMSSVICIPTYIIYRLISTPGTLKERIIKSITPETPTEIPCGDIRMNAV

[3] = molecular target: Monoamine transporters; serotonin & dopamine (Rattus norvegicus) (UniProt P31652+P23977); test: Ratio between affinities at the rat dopamine and serotonin transporters.; type: protein assay; in short: as §1
Monoamine transporters; serotonin & dopamine (Rattus norvegicus), sequence (P23977 whole entry, looked up): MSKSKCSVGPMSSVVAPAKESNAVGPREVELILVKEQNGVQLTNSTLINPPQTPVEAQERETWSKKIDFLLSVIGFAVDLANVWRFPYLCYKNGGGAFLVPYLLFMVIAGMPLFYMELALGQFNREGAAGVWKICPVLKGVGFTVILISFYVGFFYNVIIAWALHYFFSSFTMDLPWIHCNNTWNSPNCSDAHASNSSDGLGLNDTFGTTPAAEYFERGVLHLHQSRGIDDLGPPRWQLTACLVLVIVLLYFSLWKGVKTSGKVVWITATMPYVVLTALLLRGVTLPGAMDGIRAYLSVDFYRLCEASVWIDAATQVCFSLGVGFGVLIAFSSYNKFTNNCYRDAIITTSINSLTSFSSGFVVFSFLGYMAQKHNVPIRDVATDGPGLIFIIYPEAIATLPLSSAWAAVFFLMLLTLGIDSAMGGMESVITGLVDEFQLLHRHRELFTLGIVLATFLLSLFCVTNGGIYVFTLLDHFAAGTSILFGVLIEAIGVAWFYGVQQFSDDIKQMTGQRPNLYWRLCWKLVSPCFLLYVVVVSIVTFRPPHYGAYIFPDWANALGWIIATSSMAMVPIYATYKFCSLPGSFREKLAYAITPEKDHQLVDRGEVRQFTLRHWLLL
Monoamine transporters; serotonin & dopamine (Rattus norvegicus), sequence (P31652 whole entry, looked up): as the sequence (P31652 whole entry) above

[4] = molecular target: T1, Sodium-dependent dopamine transporter; test: Inhibition of [3H]dopamine uptake via rat dopamine transporter.
[5] = molecular target: Norepinephrine transporter (Rattus norvegicus, UniProt Q9WTR4); test: Inhibition of [3H]norepinephrine uptake at the rat norepinephrine transporter.
Norepinephrine transporter, sequence (Q9WTR4 whole entry): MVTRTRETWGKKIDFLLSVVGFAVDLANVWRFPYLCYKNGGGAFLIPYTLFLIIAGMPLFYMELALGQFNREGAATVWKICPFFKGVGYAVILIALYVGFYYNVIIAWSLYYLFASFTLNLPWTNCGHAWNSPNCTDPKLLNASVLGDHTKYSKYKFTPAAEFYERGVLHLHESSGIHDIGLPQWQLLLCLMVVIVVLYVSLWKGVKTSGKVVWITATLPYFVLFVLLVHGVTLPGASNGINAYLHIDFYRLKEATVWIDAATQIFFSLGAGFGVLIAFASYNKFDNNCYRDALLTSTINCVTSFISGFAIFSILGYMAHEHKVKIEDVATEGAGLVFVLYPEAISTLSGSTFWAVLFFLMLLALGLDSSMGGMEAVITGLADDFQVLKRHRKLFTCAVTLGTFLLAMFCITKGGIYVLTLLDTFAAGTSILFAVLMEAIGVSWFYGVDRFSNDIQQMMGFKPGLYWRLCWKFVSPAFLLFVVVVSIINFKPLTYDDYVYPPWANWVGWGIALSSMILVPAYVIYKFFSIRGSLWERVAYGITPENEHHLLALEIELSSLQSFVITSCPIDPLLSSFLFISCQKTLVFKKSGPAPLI

[6] = molecular target: T2, Sodium-dependent serotonin transporter; test: Inhibition of [3H]5-HT uptake at the rat serotonin transporter.
[7] = Ratio between the inhibition of serotonin and dopamine uptake.
[8] = Ratio between the inhibition of norepinephrine and dopamine uptake.

T1 sequence (P23977 whole entry): as the sequence (P23977 whole entry, looked up) above

SMILES	Ki [1]	Ki [2]	Ratio [3]	Ki [4]	Ki [5]	Ki [6]	Ratio [7]	Ratio [8]
COc1ccccc1CN1CCC(CCOC(c2ccc(F)cc2)c2ccc(F)cc2)CC1	63 nM	248 nM	4					
O=[N+]([O-])c1ccc(CN2CCC(CCOC(c3ccc(F)cc3)c3ccc(F)cc3)CC2)cc1	1.2 nM	387 nM	323	6.9 nM	231 nM	1560 nM		
N#Cc1ccc(CN2CCC(CCOC(c3ccc(F)cc3)c3ccc(F)cc3)CC2)cc1	1.2 nM	606 nM	505					
Clc1ccc(CN2CCC(CCOC(c3ccccc3)c3ccccc3)CC2)cc1	3.8 nM	531 nM	140					
Brc1ccc(CN2CCC(CCOC(c3ccccc3)c3ccccc3)CC2)cc1	6.4 nM	988 nM	154	5.3 nM	534 nM	1320 nM		
N#Cc1ccc(CN2CCC(CCOC(c3ccccc3)c3ccccc3)CC2)cc1	5.7 nM	2230 nM	390					
Fc1ccc(CN2CCC(CCOC(c3ccccc3)c3ccccc3)CC2)cc1	5.1 nM	902 nM	177					
COc1cccc(CN2CCC(CCOC(c3ccc(F)cc3)c3ccc(F)cc3)CC2)c1	13.3 nM	161 nM	12					
Fc1ccc(C(OCCC2CCN(Cc3ccccc3)CC2)c2ccc(F)cc2)cc1	9.9 nM	171 nM	17					
COc1ccc(CN2CCC(CCOC(c3ccc(F)cc3)c3ccc(F)cc3)CC2)cc1	7.9 nM	266 nM	34					
Fc1ccc(CN2CCC(CCOC(c3ccc(F)cc3)c3ccc(F)cc3)CC2)cc1	2.3 nM	245 nM	107	3.8 nM	639 nM	601 nM		
Cc1ccc(CN2CCC(CCOC(c3ccc(F)cc3)c3ccc(F)cc3)CC2)cc1	5.7 nM	239 nM	42					
Fc1ccc(C(OCCC2CCN(Cc3ccc4ccccc4c3)CC2)c2ccc(F)cc2)cc1	0.7 nM	88 nM		7.2 nM	93 nM	227 nM		
Fc1ccc(C(OCCC2CCN(Cc3ccc(Cl)cc3)CC2)c2ccc(F)cc2)cc1	1.2 nM	238 nM	198					
Fc1ccc(C(OCCC2CCN(Cc3cccc4ccccc34)CC2)c2ccc(F)cc2)cc1	16 nM	370 nM	23					
O=[N+]([O-])c1ccc(CN2CCC(CCOC(c3ccccc3)c3ccccc3)CC2)cc1	2.5 nM	2150 nM	859	2.7 nM	208 nM	3580 nM		
Ic1ccc(CN2CCC(CCOC(c3ccccc3)c3ccccc3)CC2)cc1	7.2 nM	457 nM	63	5.1 nM	479 nM	2570 nM	500	93
Fc1ccc(C(OCCC2CCN(Cc3ccc(I)cc3)CC2)c2ccc(F)cc2)cc1	2.1 nM	205 nM	98	13.6 nM	546 nM	1020 nM		
Fc1ccc(C(OCCC2CCN(Cc3ccc(Br)cc3)CC2)c2ccc(F)cc2)cc1	1.1 nM	199 nM	181					
FC(F)(F)c1ccc(CN2CCC(CCOC(c3ccccc3)c3ccccc3)CC2)cc1	3.5 nM	2270 nM	648					
Fc1ccc(C(OCCC2CCN(Cc3ccc(C(F)(F)F)cc3)CC2)c2ccc(F)cc2)cc1	1.1 nM	442 nM	402					
